# This is one part of a sample in which hits are shown more often than they occur.
# Lipid droplet = modulators of hepatic lipid droplet formation; AML12 mouse hepatocytes, oleate lipid droplets, BODIPY imaging; inhibition, % at 6.5 µM; 0.4% of 240,000 active; AID 1656;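 active = lipid droplet intensity inhibited by at least 50%, with more than 500 cells counted; inconclusive = wells with under 300 cells, treated as cytotoxic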
#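 Assay system: AML12 mouse liver cells | Compound: 6.5 µM single-point dosing | Schedule: Overnight exposure | Technique: Fluorescence imaging, 20x objective, two fields per well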
# T cruzi inh = T. cruzi replication inhibition; T. cruzi beta-gal in NIH3T3, luminescence, 90 h; inhibition, % (concentration not given with the values); 1.4% of 300,000 active;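 active = mean inhibition across valid replicates above about 55%, limit read from the data; inconclusive = mean below that limit but half or more replicates reach it; inactive = mean below it, under half of replicates reach it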;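 also: signal also drops with host cell toxicity which is not excluded here; 0% = plate median of DMSO wells and 100% = zero luminescence signal; higher percent means less beta-gal luminescence so fewer parasites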
#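 Test system: β-gal T. cruzi (Tulahuen C4) inside NIH/3T3 cells / Quantity: 5,000 cells/well / Measured by: luminescence from GalScreen with 0.05% NP40, read after 60 min / Medium: DMEM plus 2% FBS / Measure: parasite load inhibition, % / Reagent: Tulahuen C4 trypomastigotes, 5000/well / Schedule: co-culture of at least 90 h after 3 h attachment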
# L major viab = reduces viability of Leishmania major promastigotes. 9% of 200,000 active. resazurin fluorescence viability. inhibition, % at 10 µM; in the data active = inhibition above about 50%;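 also: promastigotes grown with compound for 44 hours at 28 °C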
# MPTP block = inhibitors of mitochondrial permeability transition pore | 1.4% of 360,000 active | isolated mouse mitochondria, Ca2+ swelling absorbance, 30 min | inhibition, % at 10 µM;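 active = inhibition of 50% or more, scaled per plate between neutral and stimulator controls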;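 also: 0% = DMSO wells given calcium and 100% = 1 mM EGTA wells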
# DTT redox prof = compounds producing H2O2 with reducing agent – biochemical, NIH compound library profiling, artefact control for MLSCN library redox annotation, primary screen | DTT-dependent redox cycling H2O2, phenol red/HRP absorbance; 100% = 100 µM peroxide control, 0% = buffer | activation, % at 10 µM | 0.03% of 200,000 active;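 active = activation of at least 50% relative to the plate's high and low controls in the primary single-dose screen; inactive = activation below 50%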;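 also: compound incubated with DTT at 0.8 mM final as the reducing agent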
# An asterisk follows results filed as active; u = inconclusive; x = no result shown.
SMILES,Lipid droplet,T cruzi inh,L major viab,MPTP block,DTT redox prof
COc1ccc(CCNCc2cccn2C)cc1OC,11.5,42.6,x,3.7,x
Clc1ccc(N2CC2c2ccncc2)cc1 (stereo not given),x,-14.2,x,-0.7,x
CCCCn1c(=O)c(C(=O)NCc2ccncc2)c(O)c2ccccc21,x,21.7,88.8*,2.0,2.8
Nc1c2c(nc3sc4c(c13)CCCC4)CCCCC2,-0.9,-1.1,77.0*,6.2,2.6
CCCCn1c(=O)c(C(=O)Nc2ccccc2S(N)(=O)=O)c(O)c2ccccc21,x,-3.4,-5.8,-2.3,-1.6
CN1/C(=C\C=Nc2ccccc2)C(C)(C)c2ccccc21,x,15.2,97.7*,3.6,-4.1
COc1ccc(-c2csc(NC(=O)COC(=O)Cc3ccccc3)n2)cc1OC,-2.5,-7.2,-9.1,x,-0.1
CCCOC(=O)c1ccc(-[n+]2c(-c3ccccc3)cc(-c3ccccc3)cc2-c2ccccc2)cc1,x,55.4*,x,25.7,x
CC(Cc1ccccc1Sc1ccccc1)N(C)C (stereo not given),3.7,22.6,100.3*,2.0,-0.5
Cc1ccc2c(c1)C1CN(C)CCC1N2C(=O)Nc1cccc(C(F)(F)F)c1 (stereo not given),-13.2,29.3,50.3*,44.3,0.1
CN1/C(=C\C=C2C(=O)NC(=O)NC2=O)C(C)(C)c2ccccc21,15.5,21.0,2.4,-0.7,-1.1
COC(=O)C1=C(c2ccc(-c3ccccc3)c(F)c2)C[C@@H]2CC[C@H]1N2C(=O)N1CCCC1,x,x,x,4.2,x
COC(=O)CC(NC(=S)N1CC2C[C@@H](C1)Cn1c2cccc1=O)C(=O)OC (stereo not given in full),0.9,-5.0,x,0.4,x
COc1cc2cc(C(=O)N3CC(COS(C)(=O)=O)c4ccc(O)cc43)[nH]c2c(OC)c1OC (stereo not given),x,x,x,0.6,x
Cc1cc(C=C2C(=O)NC(=S)NC2=O)c(C)n1C1CCCC1,7.6,-15.4,63.1*,15.2,-1.4
O=C(Cc1ccccc1)N1CCN(CC2CC=CCC2)CC1 (stereo not given),5.7,12.4,81.4*,-0.5,0.6
C[C@]12CCC3C(CC[C@H]4C[C@@H](O)CC[C@]34C)C1C[C@@H](Br)[C@H]2O (stereo not given in full),x,x,x,0.9,x
CCCCCn1c(=O)c(C(=O)Nc2ccccc2S(N)(=O)=O)c(O)c2ccccc21,-2.6,68.6*,95.5*,-2.9,-0.3
COC(=O)C1=C(c2ccc(OCc3ccccc3)cc2)C[C@@H]2CC[C@H]1N2C(=O)NCc1ccc([N+](=O)[O-])cc1,x,x,x,-0.1,x
CC(=O)O[C@@]12CO[C@@H]1C[C@H](O)[C@@]1(C)C(=O)[C@H](O)C3=C(C)[C@@H](OC(=O)[C@H](O)[C@@H](NC(=O)c4ccccc4)c4ccccc4)C[C@@](O)([C@@H](OC(=O)c4ccccc4)C12)C3(C)C (stereo not given in full),-82.7,54.7*,x,-0.6,x
O=C1NC(=O)C2(Cc3ccccc3N3CCOCC32)C(=O)N1c1ccccc1 (stereo not given),x,3.1,91.5*,-1.2,-0.1
CC(C)c1oc(=O)cc2c1[C@@H](O)[C@H]1OC(=O)[C@@]3(C)C[C@@H](O)[C@@H](O)[C@@]2(C)C13 (stereo not given in full),-45.7,-22.9,13.0,-0.6,0.9
Cc1ccc(-c2cc(-c3ccccc3)cc(-c3ccccc3)[n+]2-c2ccc(C(=O)O)cc2)cc1,x,-9.3,x,-0.5,x
O=C(OC1CC2CCC(N2)C1C(=O)O)c1ccccc1 (stereo not given),x,x,x,0.4,x
CC(=NCc1ccco1)c1c(O)n(-c2ccc(Cl)cc2)c(=O)[nH]c1=O,2.7,8.1,x,1.9,x
SMILES,Lipid droplet,T cruzi inh,L major viab,MPTP block,DTT redox prof
COc1ccc(NC2=NC(C)(C)CS2)cc1,13.1,-23.2,11.6,0.6,-0.5
Cc1ccc(S(=O)(=O)c2nc(-c3ccccc3Cl)oc2N(C)C2CCN(C)CC2)cc1,x,x,x,3.1,x
CCOc1cc2c(cc1OCC)-n1cccc1C(c1ccc(OC)cc1)NC2 (stereo not given),-2.0,4.7,x,0.6,x
COc1ccccc1CCNC1CCC(C(C)(C)C)CC1 (stereo not given),x,58.8*,100.5*,27.5,-4.9
COc1ccc(CC(C)NC2CCCCCC2)cc1 (stereo not given),-3.2,8.0,x,0.1,x
Cc1cc(C=C2C(=O)N(C)C(=S)N(C)C2=O)c(C)n1C1CCCCC1,x,-6.0,20.9,1.7,-0.4
COc1ccccc1CCNC1CCCCCC1,-2.0,-13.6,x,0.3,x
Cc1ccc(N2C(=O)NC(=O)/C(=C\C=C\c3ccco3)C2=O)cc1C,-3.7,-8.2,100.1*,-3.9,-0.3
COc1cc(CC(C)N)c(OC)cc1I (stereo not given),x,-20.9,x,1.2,x
CC(=O)N(C1=NCCCS1)c1ccccc1Cl,8.3,-10.0,69.2*,0.9,-1.1
CC(N)Cc1ccccc1Sc1ccc(O)cc1 (stereo not given),x,17.6,87.9*,x,-4.7
O=C1/C(=C\c2cc3c(cc2Cl)OCO3)N2CCC1CC2,-10.0,-1.3,72.8*,-2.4,-0.1
